Compound activity as filed in PubChem BioAssay.
TRPC4 PAM: allosteric potentiators of mouse TRPC4 channel; Q9QUQ5; HEK293 TRPC4beta/mu-opioid, DAMGO EC20, Fluo-4 Ca2+ flux; stronger effect = higher value; B-score at 10 µM; hit rate 0.42% among 310,000; AID 2227;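 active means B-score of calcium response area above 5 SD of library B-scores, with initial fluorescence ratio within 5 SD of library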;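 further: B-score of integrated fluorescence ratio over time as area under calcium response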
Target sequence (Q9QUQ5 whole entry, looked up): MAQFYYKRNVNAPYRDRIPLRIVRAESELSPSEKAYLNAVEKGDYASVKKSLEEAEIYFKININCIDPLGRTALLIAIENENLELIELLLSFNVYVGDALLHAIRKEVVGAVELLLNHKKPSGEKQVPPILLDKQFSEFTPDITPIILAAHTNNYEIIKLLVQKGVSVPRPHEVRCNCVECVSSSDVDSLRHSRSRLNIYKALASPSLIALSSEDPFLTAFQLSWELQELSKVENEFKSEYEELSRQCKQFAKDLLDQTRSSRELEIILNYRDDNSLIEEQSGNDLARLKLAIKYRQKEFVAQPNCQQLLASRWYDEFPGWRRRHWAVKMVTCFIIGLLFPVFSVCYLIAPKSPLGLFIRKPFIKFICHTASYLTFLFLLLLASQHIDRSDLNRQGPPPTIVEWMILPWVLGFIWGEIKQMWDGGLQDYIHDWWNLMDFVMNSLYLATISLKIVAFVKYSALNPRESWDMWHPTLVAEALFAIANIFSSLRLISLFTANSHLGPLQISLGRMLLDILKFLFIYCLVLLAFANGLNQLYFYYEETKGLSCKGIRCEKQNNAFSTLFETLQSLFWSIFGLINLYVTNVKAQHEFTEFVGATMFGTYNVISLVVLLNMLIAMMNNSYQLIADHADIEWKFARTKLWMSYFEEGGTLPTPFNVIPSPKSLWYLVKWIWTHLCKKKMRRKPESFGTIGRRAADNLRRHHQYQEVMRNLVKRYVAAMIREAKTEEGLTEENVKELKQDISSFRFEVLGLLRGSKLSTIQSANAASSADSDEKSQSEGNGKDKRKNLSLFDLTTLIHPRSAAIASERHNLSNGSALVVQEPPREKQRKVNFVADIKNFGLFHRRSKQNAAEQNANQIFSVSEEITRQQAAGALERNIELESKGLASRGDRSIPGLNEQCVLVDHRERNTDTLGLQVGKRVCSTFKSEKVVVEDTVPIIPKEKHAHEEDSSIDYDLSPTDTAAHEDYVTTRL
CR mimetic SO: yeast age-related superoxide inhibition as caloric restriction mimetic; S. cerevisiae aged cells, superoxide DHE fluorescence; stronger effect = lower value; AID 2690; hit rate 0.18% among 330,000; superoxide response (% of plate mean), % at 10 µM;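 active means superoxide response under a set limit, about three screen SD below normal, cut at about 65% in these data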;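 further: yeast aged for seven days with compound at 30 °C before DHE staining; 100% = average MFI of all compound-treated wells on the plate with controls excluded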
TRPC6 inh: blocks the mouse TRPC6 cation channel; Q61143; HEK293-TRPC6, membrane potential dye, ACh-evoked depolarization; stronger effect = lower value; B-score at 10 µM; hit rate 1.1% among 310,000; AID 2553;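 active means B-score under library mean minus 3 SD, initial fluorescence not abnormally high, positive integrated signal ratio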;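 further: B-score derived from integrated fluorescence ratio over the kinetic read; more negative B-score means stronger inhibition of depolarization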
TRPC4 block: TRPC4 (mouse) channel inhibition; hit rate 0.39% among 300,000; AID 2247; Q9QUQ5; HEK293 TRPC4beta/mu-opioid, DAMGO-evoked Fluo4 calcium flux; stronger effect = lower value; B-score at 10 µM;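 active means B-score over 3 SD under the library average, no early fluorescence shift, positive overall ratio signal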
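Assay system: Stable TRPC4beta/mu-opioid receptor HEK293 cells | Reagent: DAMGO in two steps, submaximal then maximal | Compound dosing: Single concentration per test compound | Signal: Fluo4 Ca2+ flux fluorescence | Evaluation: Per-well B score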
TRPC6 activator: activates the mouse TRPC6 cation channel. HEK293-TRPC6 membrane potential dye fluorescence; stronger effect = higher value. hit rate 0.13% among 310,000. B-score at 10 µM. AID 2550;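 active means B-score of the integrated fluorescence ratio above library mean plus 3 SD, and starting fluorescence ratio within library mean plus 5 SD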;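 further: higher score means more depolarization so channel activation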
TRPC4 agonist: TRPC4 (mouse) channel activation; B-score at 10 µM; AID 2237; Q9QUQ5; HEK293 TRPC4beta/mu-opioid, Fluo4 calcium fluorescence; stronger effect = higher value; hit rate 0.49% among 310,000;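 active means B-score above 5 SD of library B-scores, and initial fluorescence ratio not above library mean plus 5 SD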;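 further: positive B-score marks a calcium rise read as TRPC4 activation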
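Test system: HEK293 cells stably co-expressing mouse TRPC4beta and mu-opioid receptor | Schedule: Fluo4 dye loading 45 min at room temperature, 110 s recording | Measured by: Kinetic Fluo4 calcium fluorescence, 5 s baseline at 1 Hz | Evaluation: B score of integrated ratio | Controls: Buffer (low) and maximal DAMGO (high)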
Active calls of the source: *; i = inactive; / = no result shown; ! = a repeat was not active. A selection: hits, their analogues and other compounds. The true share with any hit is near 2.3%.

SMILES	TRPC4 PAM	CR mimetic SO	TRPC6 inh	TRPC4 block	TRPC6 activator	TRPC4 agonist
CC(C)Cc1nnc(NC(=O)Cc2ccc([N+](=O)[O-])cc2)s1	i	103	i	i	i	i
COc1ccc(CCN=C(N)Nc2nc(C)cc(C)n2)cc1	i	91	i	-6*	i	i
CCC(=O)Nc1nc2ccccc2n1CCN(CC)CC	11*	101	i	i	i	i
O=C1c2cccc3cccc(c23)C(=O)N1CC1CCN(CC(O)COc2ccc3ccccc3c2)CC1 (centres undefined)	i	104	i	i	i	i
COc1ccccc1C(=O)Nc1ccc2c(c1)CCCN2C(=O)c1cccs1	i	105	i	-6*	i	i
O=C(CNc1cccc(S(=O)(=O)N2CCOCC2)c1)Nc1ccc(C(F)(F)F)cc1	i	106	i	i	i	i
CN1CCN(C(=O)N2c3ccccc3C=Cc3ccccc32)CC1	13*	88	i	i	i	i
COc1cc(/C=C2\C(=O)ON=C2c2ccccc2)cc(Cl)c1O	i	110	i	-8*	i	i
CCCCCN=C(N)N/N=C/c1c[nH]c2ccc(OC)cc12	i	113	i	i	i	66*
CCn1c(N2CCN(CC(=O)Nc3cccc(C)c3C)CC2)nc2ccccc21	i	89	i	i	i	147*
O=c1oc2ccccc2c(O)c1/C=C1\C=Nc2ccccc21	i	91	i	i	i	85*
CCc1ccc(Nc2n[n+](-c3ccccc3)c(-c3c(Cl)cccc3Cl)s2)cc1	i	94	i	i	i	i
Nc1ccc(Br)c2c1C(=O)c1ccccc1C2=O	i	103	i	i	i	i
COc1ccc(C2CC(c3ccc(OC)cc3OC(C)=O)=NN2C(=O)c2ccccc2)cc1 (centres undefined)	11*	96	i	i	i	i
CCCNC(=O)OCCC12CC3CC(CC(C3)C1)C2	10*	104	i	i	i	i
Cc1cc(=O)oc(C)c1C(=O)Nc1ccc(F)cc1	i	95	i	i	i	i
CCOC(=O)N1CCC(NC(=O)c2cn(-c3ccc(OC)cc3)c(=O)c3ccccc23)CC1	i	93	i	i	i	i
O=C(c1ccccc1)N1CCN(Cc2c[nH]c3ccccc23)CC1	i	101	i	i	i	i
O=[N+]([O-])c1ccc(/C=N/Nc2nc(N3CCCCCC3)nc(N3CCCCCC3)n2)o1	32*	97	i	i	i	i
CCN(CC)c1ncnc2c1[nH]c1ccccc12	i	112	i	-5*	i	i
O=c1c2[nH]c3ccccc3c2ncn1C1CCCCC1	i	90	i	i	i	i
COc1ccccc1N(C(=O)c1snc(C(N)=O)c1N)C(C(=O)NCc1ccccc1)c1ccc(O)cc1 (centres undefined)	i	/	i	-8*	i	i
Cc1oc(-c2ccc(Cl)cc2)nc1CS(=O)CC(=O)NCCCN(C)C1CCCCC1 (centres undefined)	16*	106	i	i	i	i
N[C@@H](Cc1ccccc1)C(=O)N1CCC(C(=O)N[C@@H](Cc2c[nH]c3ccccc23)C(=O)O)CC1	i	98	i	-6*	i	i
O=c1[nH]c2ccccc2cc1CN(CC1CCCO1)S(=O)(=O)c1ccc(Cl)cc1 (centres undefined)	i	103	i	i	i	i
SMILES	TRPC4 PAM	CR mimetic SO	TRPC6 inh	TRPC4 block	TRPC6 activator	TRPC4 agonist
COc1ccc(OC)c(-n2c(CNC3CCN(Cc4ccccc4)CC3)nc3ccccc3c2=O)c1	i	76	i	i	i	73*
CCn1c(CCCNC(=O)c2cccs2)nc2ccccc21	i	104	i	i	i	i
O=C1CC(c2cccc([N+](=O)[O-])c2)c2ccc3ccccc3c2N1 (centres undefined)	11*	116	i	i	i	i
CCN(CC)c1nc(N2CCN(C)CC2)nc2ccccc12	i	102	i	i	i	i
Cc1cccc(OCCCOc2cccc3cccnc23)c1C	11*	88	i	i	i	i
CCCCNC(=O)CCNS(=O)(=O)c1ccc(Br)cc1	i	94	i	i	i	i
CN1CCCN(C(=O)c2cc(-c3ccc(Cl)c(Cl)c3Cl)nc3ccccc23)CC1	i	93	i	i	i	52*
O=S(=O)(c1ccc(Cl)s1)N1CCN(c2ncccn2)CC1	i	85	i	i	i	i
O=C(c1cccc(C(F)(F)F)c1)C1CCCN(Cc2cccc(OCCO)c2)C1 (centres undefined)	i	89	i	i	i	i
O=C(/C=C/c1ccc2c(c1)OCO2)NCc1ccco1	i	120	i	i	i	i
CCOc1ccc(N(CC(=O)NCc2ccccc2)C(=O)Cn2nnc(-c3ccc(C)o3)n2)cc1	i	94	i	i	i	i
O=C(OCC(=O)N1CCCc2ccccc21)c1cc(S(=O)(=O)N2CCOCC2)ccc1Cl	i	90	i	i	i	i
COc1ccc(-c2n[nH]c(C)c2-c2ccc(Cl)cc2)c(O)c1	i	108	i	i	i	i
CCOc1cc(CN2CCN(c3ccc(C(C)=O)cc3)CC2)ccc1OC	11*	93	i	i	i	i
COCCn1c(SCc2ccc(F)cc2)nc2ccccc2c1=O	i	99	i	-6*	i	i
Cc1nn(C(=O)CNS(=O)(=O)c2ccccc2)c(C)c1Sc1ccc(Cl)cc1	i	85	i	-7*	i	i
Cc1cccc(NC(=O)CNC(=O)CN2C(=O)NC3(CCCCC3C)C2=O)c1C (centres undefined)	17*	102	i	i	i	i
CCOC(=O)c1ccc(N2CCOCC2)c(NC(=O)c2ccc3c(c2)OCO3)c1	i	99	i	i	i	i
CCCCCNC(=O)C(=O)C1C(=O)Nc2ccccc21 (centres undefined)	i	56*	i	i	i	i
Cc1nn(CC(=O)O)c(C)c1C	i	102	i	i	i	i
CN(C)CCCCOc1cccc(Br)c1	20*	95	i	i	i	i
